Experimental data taken from ChEMBL document CHEMBL1127320, “Dual-action cephalosporins incorporating a 3'-tertiary-amine-linked quinolone” (J Med Chem, 1994).
Converted amounts (≈) assume the structure as drawn.

Tests used:
[1] = tested on: Pseudomonas aeruginosa; assay: Bacterial challenge for systemic murine infection against Pseudomonas aeruginosa 8780; type: functional
In short: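 Mouse protection test in CD1 Swiss albino mice (18-20 g) infected intraperitoneally with 0.5 mL of diluted bacterial suspension. Subcutaneous doses (250 to 0.05 mg/kg) were given immediately after infection and again 3 h later. Six mice per group were used. ED50 was obtained by the Reed-Muench method.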

[2] = tested on: Staphylococcus aureus; assay: In vitro minimum inhibitory concentration was measured against Staphylococcus aureus 67-0 (Methicillin resistant) strain.; type: functional
[3] = tested on: Staphylococcus aureus; assay: In vitro minimum inhibitory concentration was measured against Staphylococcus aureus smith strain.; type: functional
[4] = tested on: Micrococcus luteus; assay: In vitro minimum inhibitory concentration was measured against Micrococcus luteus ATCC 9341 strain.; type: functional
In short: (§1)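 Streptococci were tested on brain heart infusion agar plus 20 units/mL catalase, Proteus on Mueller-Hinton with 3% agar, and others on Mueller-Hinton agar. Inocula were 100-fold-diluted overnight cultures, about 3 × 10^4 CFU/spot, read after overnight incubation at 36 °C.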

[5] = tested on: Serratia marcescens; assay: Bacterial challenge for systemic murine infection against Serratia marcescens SM; type: functional
In short: (§2)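 Mouse protection test in CD1 Swiss albino mice (18-20 g). Mice were infected intraperitoneally with 0.5 mL of diluted bacterial suspension. A single subcutaneous dose at the dorsal neck base was given within 5 min, with doses from 250 to 0.05 mg/kg. Six mice per group were used. ED50 was obtained by the Reed-Muench method.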

[6] = tested on: Pseudomonas aeruginosa; assay: In vitro minimum inhibitory concentration was measured against Pseudomonas aeruginosa 18S/H strain.; type: functional; in short: as §1
[7] = tested on: Klebsiella pneumoniae; assay: In vitro minimum inhibitory concentration was measured against Klebsiella pneumoniae A strain.; type: functional; in short: as §1
[8] = tested on: Streptococcus pneumoniae; assay: Bacterial challenge for systemic murine infection against Streptococcus pneumoniae 6301; type: functional
[9] = tested on: Enterococcus faecalis; assay: In vitro minimum inhibitory concentration was measured against Enterococcus faecalis ATCC 29212 strain.; type: functional; in short: as §1
[10] = target: T1, Peptidoglycan D,D-transpeptidase MrdA (Escherichia coli K-12) (UniProt P0AD65); assay: Affinity for penicillin binding protein 2 of Escherichia coli UB1005 (DC0) was evaluated.; parameters: unit not given here
T1 sequence (whole entry): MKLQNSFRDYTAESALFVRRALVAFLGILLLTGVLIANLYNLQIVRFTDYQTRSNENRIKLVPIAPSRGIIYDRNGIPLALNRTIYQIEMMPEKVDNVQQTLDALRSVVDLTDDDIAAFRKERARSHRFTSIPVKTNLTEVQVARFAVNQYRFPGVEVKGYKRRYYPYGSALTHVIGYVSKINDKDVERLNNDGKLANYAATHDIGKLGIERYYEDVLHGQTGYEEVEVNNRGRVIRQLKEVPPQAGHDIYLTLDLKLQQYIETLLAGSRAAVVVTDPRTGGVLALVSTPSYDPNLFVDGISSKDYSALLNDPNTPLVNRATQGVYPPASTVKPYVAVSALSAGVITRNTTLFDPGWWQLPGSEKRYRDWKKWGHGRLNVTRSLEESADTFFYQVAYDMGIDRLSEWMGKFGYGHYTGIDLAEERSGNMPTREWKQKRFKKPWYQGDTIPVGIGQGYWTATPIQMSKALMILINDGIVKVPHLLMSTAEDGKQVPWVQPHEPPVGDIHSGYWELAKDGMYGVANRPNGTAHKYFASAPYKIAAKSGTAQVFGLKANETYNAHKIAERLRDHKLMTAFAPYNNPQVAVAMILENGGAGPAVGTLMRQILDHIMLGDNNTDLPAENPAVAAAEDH
In short: (§3)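 Solubilised membranes from sonicated E. coli UB1005 served as the binding-protein source. Binding was read as inhibition of [14C]penicillin G binding.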

[11] = tested on: Enterobacter cloacae; assay: In vitro minimum inhibitory concentration was measured against Enterobacter cloacae 5699 strain.; type: functional
[12] = tested on: Enterobacter cloacae; assay: In vitro minimum inhibitory concentration was measured against Enterobacter cloacae p99 (beta lactamase producer) strain.; type: functional
[13] = tested on: Staphylococcus aureus; assay: Bacterial challenge for systemic murine infection against Staphylococcus aureus Smith; type: functional
[14] = target: T2, Penicillin-binding protein 1A (Escherichia coli K-12) (UniProt P02918); assay: Affinity for penicillin binding protein 1a of Escherichia coli UB1005 (DC0) was evaluated.; parameters: unit not given here; in short: as §3
T2 sequence (whole entry): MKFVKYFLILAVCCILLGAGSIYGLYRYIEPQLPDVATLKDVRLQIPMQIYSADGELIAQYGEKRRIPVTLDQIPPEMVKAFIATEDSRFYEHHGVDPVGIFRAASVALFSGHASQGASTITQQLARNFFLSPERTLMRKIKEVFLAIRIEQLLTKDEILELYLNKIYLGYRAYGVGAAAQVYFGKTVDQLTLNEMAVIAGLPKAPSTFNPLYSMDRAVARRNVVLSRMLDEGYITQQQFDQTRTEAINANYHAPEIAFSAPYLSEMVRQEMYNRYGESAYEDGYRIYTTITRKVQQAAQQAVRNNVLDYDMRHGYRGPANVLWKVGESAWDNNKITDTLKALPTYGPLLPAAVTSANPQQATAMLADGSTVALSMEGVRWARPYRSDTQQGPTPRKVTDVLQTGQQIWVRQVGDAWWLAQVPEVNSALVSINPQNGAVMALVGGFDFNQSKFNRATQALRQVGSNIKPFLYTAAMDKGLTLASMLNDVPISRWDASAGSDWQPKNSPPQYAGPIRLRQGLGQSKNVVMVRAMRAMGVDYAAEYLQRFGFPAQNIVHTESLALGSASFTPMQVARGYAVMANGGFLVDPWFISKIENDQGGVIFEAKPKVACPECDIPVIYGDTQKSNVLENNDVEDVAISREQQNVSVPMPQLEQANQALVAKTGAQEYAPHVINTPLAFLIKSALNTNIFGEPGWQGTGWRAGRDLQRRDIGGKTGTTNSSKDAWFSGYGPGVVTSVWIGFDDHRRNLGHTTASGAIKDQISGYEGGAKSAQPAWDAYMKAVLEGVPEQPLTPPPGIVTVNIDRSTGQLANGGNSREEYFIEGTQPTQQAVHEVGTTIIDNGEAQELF

[15] = tested on: Pseudomonas aeruginosa; assay: In vitro minimum inhibitory concentration was measured against Pseudomonas aeruginosa 8780 strain.; type: functional; in short: as §1
[16] = tested on: Staphylococcus aureus; assay: In vitro minimum inhibitory concentration was measured against Staphylococcus aureus 753 (Methicillin resistant) strain.; type: functional
[17] = tested on: Klebsiella pneumoniae; assay: Bacterial challenge for systemic murine infection against Klebsiella pneumoniae A; type: functional; in short: as §2
[18] = tested on: Escherichia coli; assay: In vitro minimum inhibitory concentration was measured against Escherichia coli ATCC 25922 strain.; type: functional; in short: as §1
[19] = tested on: Proteus vulgaris; assay: In vitro minimum inhibitory concentration was measured against Proteus vulgaris 1028BC (beta lactamase producer) strain.; type: functional; in short: as §1
[20] = tested on: Escherichia coli; assay: In vitro minimum inhibitory concentration was measured against Escherichia coli 257 strain.; type: functional; in short: as §1
[21] = tested on: Enterobacter cloacae; assay: Bacterial challenge for systemic murine infection against Enterobacter cloacae 5699; type: functional; in short: as §2
[22] = tested on: Escherichia coli; assay: Minimum inhibitory concentration for DC2, a permeability mutant
In short: as §1, with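 “MICs were determined by agar dilution with 2-fold dilutions giving final 128–0.0156 µg/mL, extended to 0.000977 µg/mL where needed. Streptococci” for “Streptococci”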

[23] = tested on: Serratia marcescens; assay: In vitro minimum inhibitory concentration was measured against Serratia marcescens 1071(beta lactamase producer) strain.; type: functional; in short: as §1

| SMILES | LD50 [1] | MIC [2] | MIC [3] | MIC [4] | LD50 [5] | MIC [6] | MIC [7] | LD50 [8] | MIC [9] | Binding affinity [10] | MIC [11] | MIC [12] | LD50 [13] | Binding affinity [14] | MIC [15] | MIC [16] | LD50 [17] | MIC [18] | MIC [19] | MIC [20] | further results |
| --- | --- | --- | --- | --- | --- | --- | --- | --- | --- | --- | --- | --- | --- | --- | --- | --- | --- | --- | --- | --- | --- |
| CO/N=C(\C(=O)N[C@@H]1C(=O)N2C(C(=O)O)=C(CN3CCN(c4cc5c(cc4F)c(=O)c(C(=O)O)cn5C4CC4)CC3)CS[C@H]12)c1csc(N)n1 | >10000 | 8 µg/mL (≈ 11 µM) | 4 µg/mL (≈ 5.5 µM) | 0.125 µg/mL (≈ 0.172 µM) | 27 | 2 µg/mL (≈ 2.75 µM) | 1 µg/mL (≈ 1.38 µM) | >10000 | 4 µg/mL (≈ 5.5 µM) | 100 | 0.5 µg/mL (≈ 0.688 µM) | 0.125 µg/mL (≈ 0.172 µM) | >8 | > 100 | 8 µg/mL (≈ 11 µM) | 4 µg/mL (≈ 5.5 µM) | >10000 | 0.125 µg/mL (≈ 0.172 µM) | 0.25 µg/mL (≈ 0.344 µM) | 0.125 µg/mL (≈ 0.172 µM) | LD50 [21]: 7055; MIC [22]: 0.063 µg/mL (≈ 0.0867 µM); MIC [23]: 1 µg/mL (≈ 1.38 µM) |
| CO/N=C(\C(=O)N[C@@H]1C(=O)N2C(C(=O)O)=C(COC(C)=O)CS[C@H]12)c1csc(N)n1 [CEFOTAXIME] | >250 | > 128 µg/mL | 2 µg/mL (≈ 4.39 µM) | 0.031 µg/mL (≈ 0.0681 µM) | <25 | 128 µg/mL (≈ 281 µM) | 0.031 µg/mL (≈ 0.0681 µM) | 69 | 0.25 µg/mL (≈ 0.549 µM) | 100 | 0.125 µg/mL (≈ 0.274 µM) | 64 µg/mL (≈ 141 µM) | 6 | 0.1 | 16 µg/mL (≈ 35.1 µM) | > 128 µg/mL | 45 | 0.063 µg/mL (≈ 0.138 µM) | > 128 µg/mL | 0.031 µg/mL (≈ 0.0681 µM) | LD50 [21]: 50; MIC [22]: < 0.016 µg/mL; MIC [23]: 32 µg/mL (≈ 70.3 µM) |
